This passage reports folding enthalpy and Tm results from the array DNA melting data of Ke et al. (doi:10.1101/2024.01.08.574731).

Series [1] can be described thus: folding enthalpy; higher = less favourable; fluorescence melt of hairpins on a sequencing array, two-state fit. To be noted: sodium 0.088 M. Summed up: (§1)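 Two-state fits, bootstrapped, provided melting temperature and folding enthalpy from Cy3 fluorescence normalised to pre-quench Cy3 and to control constructs. Library hairpins with annealed Cy3 and quencher oligos were imaged on a sequenced MiSeq flow cell in 50 mM Na-HEPES pH 8.0, 25 mM NaCl, at 2.5 °C intervals up to 60 °C. Four replicates were combined with inverse-variance weighting. A 9.35 °C upward shift was applied to fitted temperatures to match UV melts.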

Series [2] is described as follows: melting temperature; fluorescence melt of hairpins on a sequencing array, two-state fit, raised by 9.35 °C to match UV melts. To be noted: sodium 0.088 M. Summed up:
as §1

For GGTCCCCGAAAGGGACC (((.(((....)))))), the folding enthalpy in series [1] was -30.6 kcal/mol. In addition, in series [2], the Tm was 68.4 °C.

For GGTCCCGAAAGGGACACC ((((((....)))..))), the folding enthalpy in series [1] is -8.21 kcal/mol. Further, in series [2], the Tm was determined as 54.5 °C.

Take GGTCCCGAAAGGGCGACC ((((((....)))..))): in series [1], the folding enthalpy was -14.3 kcal/mol. For the same sequence, the Tm in series [2] is 46 °C.

GGTCCCGAAAGGGGGACC ((((((....)))..))): in series [1], the folding enthalpy was -25.4 kcal/mol. Besides, the Tm in series [2] stood at 59.2 °C.

On to GGTCCCGAAAGGGTAACC ((((((....)))..))), for which the folding enthalpy in series [1] was -18 kcal/mol. Also, the Tm in series [2] amounted to 42.2 °C.

On to GGTCCCGAAAGGGTGACC ((((((....)))..))), for which, in series [1], the folding enthalpy is -19.6 kcal/mol. Further, the Tm in series [2] was determined as 48 °C.

GGTCCCGCGAAAGCGACC (((..(((....)))))): the folding enthalpy in series [1] is -11.3 kcal/mol. For the same sequence, in series [2], the Tm worked out at 37.7 °C.

Turning to GGTCCCGGAAACGAGACC ((((.((....)).)))), the folding enthalpy in series [1] was -32 kcal/mol. Besides, the Tm in series [2] came to 49.6 °C.

GGTCCCGGAAACGGAACC (((.(((....))).))): the folding enthalpy in series [1] is -36 kcal/mol. Besides, the Tm in series [2] is 48 °C.

With GGTCCGGCGAAAGCCACC (((..(((....)))))), the folding enthalpy in series [1] was -8.92 kcal/mol. The Tm in series [2] was 27.1 °C.

As for GGTCCGGGAAACCGGATC (.(((((....))))).), the folding enthalpy in series [1] was -24 kcal/mol. Also, the Tm in series [2] stood at 58.9 °C.

As to GGTCCTCGAAAGAGCACC (((.(((....))).))), the folding enthalpy in series [1] was -27.1 kcal/mol. Moreover, the Tm in series [2] amounted to 38.5 °C.

For GGTCCTCGAAAGAGTACC (((.(((....))).))), in series [1], the folding enthalpy is -31.1 kcal/mol. The Tm in series [2] is 43.4 °C.

In the case of GGTCCTGAAAAGGACC ((((((....)))))), the folding enthalpy in series [1] is -30.9 kcal/mol. Moreover, the Tm in series [2] stood at 68.2 °C.

Regarding GGTCCTGGAAACAGGGCC ((.((((....)))).)), the folding enthalpy in series [1] was -46.3 kcal/mol. Moreover, in series [2], the Tm came to 60.8 °C.

Regarding GGTCCTGGAAACGGGACC (((((.(....).))))), in series [1], the folding enthalpy is -57.4 kcal/mol. Further, the Tm in series [2] amounted to 57.3 °C.

Turning to GGTCGACGAAAGTCACC (((.(((....)))))), the folding enthalpy in series [1] was -16.2 kcal/mol. Moreover, the Tm in series [2] came out at 50.9 °C.

GGTCGACGAAAGTCCACC (((.(((....))).))): the folding enthalpy in series [1] was -25.6 kcal/mol. For the same sequence, the Tm in series [2] came out at 43.9 °C.

Consider GGTCGAGGAAACTCAACC (((.(((....))).))), for which, in series [1], the folding enthalpy was -29.5 kcal/mol. Also, the Tm in series [2] amounted to 37 °C.

With GGTCGCCGAAAGGCAACC (((.(((....))).))), the folding enthalpy in series [1] was -24.6 kcal/mol. In addition, in series [2], the Tm is 56.1 °C.

As to GGTCGCGAAAGCGAAACC ((((((....)))..))), in series [1], the folding enthalpy is -11.9 kcal/mol. For the same sequence, in series [2], the Tm worked out at 50 °C.

In the case of GGTCGCGAAAGCGAACC ((((((....))).))), in series [1], the folding enthalpy is -15.2 kcal/mol. Further, the Tm in series [2] was found to be 67.3 °C.

Consider GGTCGCGAAAGCGCACC ((((((....))).))), for which the folding enthalpy in series [1] is -20.8 kcal/mol. Besides, in series [2], the Tm came out at 60.3 °C.

Take GGTCGCGGAAACGCGATC (.(((((....))))).): the folding enthalpy in series [1] was -17.6 kcal/mol. In addition, the Tm in series [2] was 63.7 °C.

Turning to GGTCGGCGAAAGCCAACC (((.(((....))).))), in series [1], the folding enthalpy was -21 kcal/mol. For the same sequence, the Tm in series [2] amounted to 55.3 °C.

Regarding GGTCGGCGAAAGCCCACC (((.(((....))).))), the folding enthalpy in series [1] is -21.7 kcal/mol. Moreover, the Tm in series [2] turned out to be 46.9 °C.

As for GGTCGGCGAAAGCCTACC (((.(((....))).))), in series [1], the folding enthalpy was -25.9 kcal/mol. Moreover, the Tm in series [2] came out at 53.5 °C.

In the case of GGTCGGGGAAACTCGACC (((((.(....).))))), the folding enthalpy in series [1] was -42.8 kcal/mol. In series [2], the Tm came to 58 °C.

As for GGTCGTCGAAAGACAACC (((.(((....))).))), the folding enthalpy in series [1] was -26.1 kcal/mol. Besides, the Tm in series [2] stood at 48.9 °C.

Consider GGTCGTCGAAAGACACC (((.(((....)))))), for which, in series [1], the folding enthalpy was -22.1 kcal/mol. Further, the Tm in series [2] was 52.1 °C.
